Experimental findings from ChEMBL document CHEMBL4049431 (J Med Chem, 2017) are described below.

Molecules are shown by their SMILES. Active and inactive are the calls of the source. Some results are limits rather than exact numbers.

The target of series [1] is Delta-type opioid receptor (Homo sapiens) (UniProt P41143). The series can be described thus: Agonist activity at human delta-type opioid receptor expressed in CHO-K1 cells assessed as forskolin-induced cAMP accumulation up to 10 uM after 30 mins in presence of forskolin by luminescence-based HitHunter cAMP assay. It counts as functional, cell-based. The gist of the method:
(§1)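 CHO-K1 cells expressing the receptor were kept at 37 °C in 5% CO2. cAMP data were normalized to vehicle and forskolin-only controls. Each compound was run in triplicate in parallel assays in ≥2 independent experiments. EC50 and Emax came from sigmoidal nonlinear regression and were averaged across experiments as mean ± SEM.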

In series [2] the target is Mu-type opioid receptor (Homo sapiens) (UniProt P35372). The series can be described thus: Agonist activity at human mu-type opioid receptor expressed in CHO-K1 cells assessed as forskolin-induced cAMP accumulation up to 10 uM after 30 mins in presence of forskolin by luminescence-based HitHunter cAMP assay. The format is functional, cell-based. The gist of the method: as §1

The nature of series [3]: Metabolic stability in IGS Sprague-Dawley rat liver microsomes assessed as CYP450-mediated oxidative metabolism at 10 uM measured at 2.5 hrs in presence of NADPH by LC-MS analysis. It counts as ADME. The gist of the method:
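Rat liver microsomes (0.25 mg/mL) in 50 mM potassium phosphate with 2 mM MgCl2, pH 7.4, were prewarmed to 37 °C. Compound (10 μM final) and NADPH (1 mM final) were added. Samples were quenched in MeCN with 1% formic acid containing tolbutamide, centrifuged and analysed by LCMS.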

In series [4] the test system is Liver. Briefly: Metabolic stability in IGS Sprague-Dawley rat liver microsomes at 10 uM measured at 2.5 hrs in absence of NADPH by LC-MS analysis. It counts as ADME, microsome. In a few lines: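 Incubation used rat liver microsomes (0.25 mg/mL) in 50 mM potassium phosphate, 2 mM MgCl2, pH 7.4, at 37 °C, with 10 μM compound final and buffer in place of NADPH. Samples were quenched in MeCN/1% formic acid with tolbutamide, then quantified by LCMS.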

In series [5] the test system is Mus musculus. Briefly: Analgesic activity in B6-SJL mouse assessed as increase in tail withdrawal latency at 2 mg/kg, ip measured up to 5 to 30 mins by warm water tail withdrawal assay. It counts as functional, organism-based. In a few lines: (§2)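 Adult male mice (25−35 g) were habituated to restrainers over four days. Drug or vehicle (DMSO:Tween-80:saline 2:1:7) was given ip. One-third of the tail was immersed in 50 °C water, with a 10 s cutoff. Baseline was the mean of three latencies. Readings were taken at 5–120 min. %MPE was calculated against pretreatment latency; n = 8−9 per group.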

Series [6] relates to Mus musculus. Briefly: Analgesic activity in sc dosed B6-SJL mouse assessed as increase in tail withdrawal latency measured 30 mins post each dose by warm water tail withdrawal assay. The format is functional. The settings on record: 0.5 h. The gist of the method:
(§3)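 Vehicle was DMSO:Tween-80:saline 2:1:7. Tail-withdrawal latency in 50 °C water (10 s cutoff) was recorded 30 min after each dose.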

Series [7] relates to Mus musculus. Briefly: Analgesic activity in B6-SJL mouse assessed as increase in tail withdrawal latency at 0.3 to 10 mg/kg, sc measured 30 mins post each dose by warm water tail withdrawal assay. The format is functional. The following applies: 0.5 h. In a few lines:
as §3

For series [8], the system named is Mus musculus. The series can be described thus: Analgesic activity in formalin-induced B6-SJL mouse pain model assessed as inhibition of nociceptive response at 2 mg/kg, ip preincubated for 10 mins followed by formalin injection measured at 5 to 10 mins. The format is functional, organism-based. In a few lines: (§4)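 Mice habituated to the test box received agonist ip in DMSO:Tween-80:saline (2:1:7). Ten min later, 20 μL of 2% formalin was injected intradermally into the right hind footpad. Video ran for 60 min, scored every 5 s (weight-bearing scale 0–3) by a blinded analyst and averaged per 5 min.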

The subject of series [9] is Mus musculus. Briefly: Analgesic activity in formalin-induced B6-SJL mouse pain model assessed as inhibition of nociceptive response AUC at 2 mg/kg, ip preincubated for 10 mins followed by formalin injection measured up to 15 mins. The format is functional, organism-based. In a few lines: as §4
Series [10] concerns Mus musculus. Briefly: Analgesic activity in formalin-induced B6-SJL mouse pain model assessed as inhibition of inflammatory response AUC at 2 mg/kg, ip preincubated for 10 mins followed by formalin injection measured at 15 to 60 mins. It counts as functional, organism-based. The gist of the method: as §4
For series [11], the system named is Mus musculus. Briefly: Antiinflammatory activity in B6-SJL mouse assessed as reduction in formalin-induced paw edema at 2 mg/kg, ip preincubated for 10 mins followed by formalin injection measured at 60 mins. The format is functional, organism-based. The gist of the method: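 Right hind paw height, width and depth were measured by calipers before ip drug or vehicle (DMSO:Tween-80:saline 2:1:7). Intradermal 2% formalin (20 μL) followed 10 min later, and measurements were repeated at 60 min. One-way ANOVA with Bonferroni tests; n = 7 per group.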

Series [12] concerns Mus musculus. Briefly: Analgesic activity in formalin-induced B6-SJL mouse pain model assessed as inhibition of inflammatory response at 2 mg/kg, ip preincubated for 10 mins followed by formalin injection measured at 20 to 50 mins. It counts as functional, organism-based. The gist of the method: as §4
For series [13], the target named is T1, Kappa-type opioid receptor (Homo sapiens, UniProt P41145). Briefly: Agonist activity at human kappa-type opioid receptor expressed in CHO-K1 cells assessed as forskolin-induced cAMP accumulation after 30 mins in presence of forskolin by luminescence-based HitHunter cAMP assay. It counts as functional, cell-based. In a few lines:
as §1

For series [14], the target named is T1, Kappa-type opioid receptor. Briefly: Agonist activity at human kappa-type opioid receptor expressed in CHO-K1 cells assessed as forskolin-induced cAMP accumulation up to 10 uM after 30 mins in presence of forskolin by luminescence-based HitHunter cAMP assay. The format is functional, cell-based. In a few lines: as §1
Series [15] relates to Mus musculus. The series can be described thus: Analgesic activity in B6-SJL mouse assessed as increase in tail withdrawal latency at 2 mg/kg, ip measured up to 10 to 30 mins by warm water tail withdrawal assay. It counts as functional, organism-based. The gist of the method:
as §2

Series [16] deals with Mus musculus. Briefly: Analgesic activity in formalin-induced B6-SJL mouse pain model assessed as inhibition of nociceptive response at 2 mg/kg, ip preincubated for 10 mins followed by formalin injection measured at 10 mins. The format is functional, organism-based. The gist of the method: as §4
Series [17] has as its system Mus musculus. The series can be described thus: Analgesic activity in formalin-induced B6-SJL mouse pain model assessed as inhibition of nociceptive response at 2 mg/kg, ip preincubated for 10 mins followed by formalin injection measured at 10 mins in presence of kappa-type opioid receptor antagonist nor-BNI. The format is functional, organism-based. The gist of the method: (§5)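 nor-BNI (10 mg/kg, sc) was given 24 h before ip agonist (DMSO:Tween-80:saline 2:1:7). After 10 min, 20 μL of 2% formalin was injected intradermally into the right hind paw.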

The subject of series [18] is Mus musculus. The series can be described thus: Analgesic activity in formalin-induced B6-SJL mouse pain model assessed as inhibition of inflammatory response at 2 mg/kg, ip preincubated for 10 mins followed by formalin injection measured at 20 to 45 mins. It counts as functional, organism-based. The gist of the method:
as §4

Series [19] has as its system Mus musculus. The series can be described thus: Analgesic activity in formalin-induced B6-SJL mouse pain model assessed as inhibition of inflammatory response at 2 mg/kg, ip preincubated for 10 mins followed by formalin injection measured at 20 to 45 mins in presence of kappa-type opioid receptor antagonist nor-BNI. It counts as functional, organism-based. The gist of the method:
as §5

The test system of series [20] is Mus musculus. The series can be described thus: Analgesic activity in formalin-induced B6-SJL mouse pain model assessed as inhibition of nociceptive response AUC at 2 mg/kg, ip preincubated for 10 mins followed by formalin injection measured up to 15 mins in presence of kappa-type opioid receptor antagonist nor-BNI. It counts as functional, organism-based. The gist of the method: as §5

Series [21] concerns Mus musculus. Briefly: Analgesic activity in formalin-induced B6-SJL mouse pain model assessed as inhibition of inflammatory response AUC at 2 mg/kg, ip preincubated for 10 mins followed by formalin injection measured at 15 to 60 mins in presence of kappa-type opioid receptor antagonist nor-BNI. The format is functional, organism-based. In a few lines: as §5

Sequence of Mu-type opioid receptor (Homo sapiens) (P35372 whole entry): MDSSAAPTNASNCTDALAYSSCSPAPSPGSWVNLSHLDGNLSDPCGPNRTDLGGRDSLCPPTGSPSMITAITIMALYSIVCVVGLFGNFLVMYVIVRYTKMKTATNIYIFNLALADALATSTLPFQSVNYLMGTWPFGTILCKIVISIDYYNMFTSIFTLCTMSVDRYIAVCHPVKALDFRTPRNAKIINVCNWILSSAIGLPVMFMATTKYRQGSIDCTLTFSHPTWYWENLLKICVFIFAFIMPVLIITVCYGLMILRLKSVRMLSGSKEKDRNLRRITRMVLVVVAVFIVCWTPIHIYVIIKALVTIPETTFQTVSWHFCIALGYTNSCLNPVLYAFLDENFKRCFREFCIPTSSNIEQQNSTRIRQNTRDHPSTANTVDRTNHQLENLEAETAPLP
Sequence of Delta-type opioid receptor (Homo sapiens) (P41143 whole entry): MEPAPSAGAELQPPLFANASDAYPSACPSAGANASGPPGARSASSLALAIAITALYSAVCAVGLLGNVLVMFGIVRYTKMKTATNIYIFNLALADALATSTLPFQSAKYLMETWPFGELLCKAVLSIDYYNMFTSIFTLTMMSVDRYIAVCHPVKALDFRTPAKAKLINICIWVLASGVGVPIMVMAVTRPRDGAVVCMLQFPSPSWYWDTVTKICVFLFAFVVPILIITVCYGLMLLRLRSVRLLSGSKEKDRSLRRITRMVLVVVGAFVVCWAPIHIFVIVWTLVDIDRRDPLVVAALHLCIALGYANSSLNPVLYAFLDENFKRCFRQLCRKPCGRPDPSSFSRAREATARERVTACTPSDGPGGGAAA
T1 sequence (P41145 whole entry): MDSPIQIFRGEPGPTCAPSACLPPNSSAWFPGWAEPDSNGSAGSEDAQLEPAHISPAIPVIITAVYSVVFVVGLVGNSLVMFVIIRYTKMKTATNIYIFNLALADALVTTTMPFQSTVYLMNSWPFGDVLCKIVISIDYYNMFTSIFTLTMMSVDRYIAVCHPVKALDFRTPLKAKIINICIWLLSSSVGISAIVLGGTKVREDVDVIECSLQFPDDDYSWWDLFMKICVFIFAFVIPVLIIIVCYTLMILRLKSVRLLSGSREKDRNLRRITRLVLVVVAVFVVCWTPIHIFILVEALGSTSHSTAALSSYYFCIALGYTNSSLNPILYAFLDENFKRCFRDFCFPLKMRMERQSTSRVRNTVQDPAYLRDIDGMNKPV

As for `COC(=O)[C@@H]1C[C@H](OC(C)=O)C(=O)[C@H]2[C@@]1(C)CC[C@H]1C(=O)O[C@H](c3ccoc3)C[C@]21C` [SALVINORIN A], the figures for the Emax in series [1], in series [2] and in series [7] were 0%, 0% and 100%, respectively. The Stability entry in series [3] and in series [4] was “Stable” in each case. In addition, the result in series [5] was Active. Also, in series [6], the ED50 is 1.28 mg/kg. Also, the inhibition result in series [8], in [9], in series [10], in [11] and in series [12] was “Active” in each case.
For `COC(=O)[C@H]1[C@](C)([C@@H](CC(=O)O)C(=O)OC)CC[C@H]2C(=O)O[C@H](c3ccoc3)C[C@]12C`, in series [13], the EC50 is more than 10000 nM. In addition, the Emax in series [14] is 0%.
As for `COC(=O)[C@@H]1CC(=O)C(O)=C2[C@@]1(C)CC[C@H]1C(=O)O[C@H](c3ccoc3)C[C@]21C`, the EC50 in series [13] was more than 10000 nM. Besides, the Emax in series [14] was 0%.
For the compound `COC(=O)[C@H]1[C@](C)([C@@H](CC(OC)OC)C(=O)OC)CC[C@H]2C(=O)O[C@H](c3ccoc3)C[C@]12C`, the EC50 in [13] amounted to 11.7 nM. Further, the Emax in series [14] was 100%; in series [1] it was 0%; in [2] it was 0%.
With `COC(=O)[C@@H]1CCC(=O)[C@H]2[C@@]1(C)CC[C@H]1C(=O)O[C@H](c3ccoc3)C[C@]21C`, the EC50 in series [13] was more than 10000 nM. For the same compound, the Emax in [14] was 0%.
For the compound `COC(=O)[C@H]1[C@](C)([C@@H](CC=O)C(=O)OC)CC[C@H]2C(=O)O[C@H](c3ccoc3)C[C@]12C`, in series [13], the EC50 was found to be 30 nM. Further, the Emax is 100% in series [14], 0% in series [1] and 0% in series [2].
On to `COC(=O)[C@@H]1C[C@H](O)C(=O)[C@H]2[C@@]1(C)CC[C@H]1C(=O)O[C@H](c3ccoc3)C[C@]21C`, for which the Emax worked out at 100% in series [14], 0% in series [1] and 0% in series [2].
For the compound `COC(=O)[C@H]1[C@](C)([C@@H](CCO)C(=O)OC)CC[C@H]2C(=O)O[C@H](c3ccoc3)C[C@]12C`, the EC50 in series [13] was more than 10000 nM. Moreover, in series [14], the Emax turned out to be 0%.
`COC(=O)[C@H]1[C@](C)([C@@H](CCOC(C)=O)C(=O)OC)CC[C@H]2C(=O)O[C@H](c3ccoc3)C[C@]12C`: the EC50 in series [13] turned out to be 13 nM. Also, the Emax in series [14] amounted to 100%; in [1], 0%; in series [2] it was 0%.
As for `COC(=O)[C@@H]1C[C@]2(CCC(=O)O2)C(=O)[C@H]2[C@@]1(C)CC[C@H]1C(=O)O[C@H](c3ccoc3)C[C@]21C`, the EC50 in series [13] came to 0.6 nM. Moreover, the Emax in [14] worked out at 100%; in series [1], 0%; in [2], 0%; in series [7], 62.4%. Moreover, the Stability result in series [3] and in series [4] was “Stable” throughout. Besides, the outcome in [15] was Active. In series [6], the ED50 was 0.759 mg/kg. Further, the inhibition result in series [16], in [9], in series [10], in [11] and in [18] was “Active” throughout. Moreover, the inhibition entry in series [17], in [19], in series [20] and in series [21] was “inactive” throughout.
